ChEMBL document CHEMBL5352477, “Isoform selectivities of novel 4-hydroxycoumarin imines as inhibitors of myosin II” (Eur J Med Chem, 2023)
In brackets after ≈: the same amount, converted by molar mass. Activity calls are given as the source filed them. No cut-off for these calls is given here.

What was measured:
COS-7 [1] = test: Inhibition of Non-muscle myosin IIB in African green monkey COS-7 cells assessed as inhibition of cytokinesis by measuring increase in nuclei to cell ratio (N/C) at 40 uM incubated for 24 hrs by fluorescein-diacetate, Hoechst 33342 and propidium iodide staining based fluorescence microscopy relative to control; conditions: Chlorocebus aethiops
How it was run: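 COS-7 cells (4,000/well) preincubated 24 h at 37 °C in 5% CO2, then exposed 24 h to 40 μM compound, final 1% DMSO. Media and 1% DMSO served as negative controls; para-aminoblebbistatin 20 μM and blebbistatin 10 μM as positive controls. Stained 10 min with FDA 6 μM, Hoechst 33342 10 μM and PI 4 μM, then imaged; N/C counted excluding PI-positive nuclei. Triplicate wells, ≥2 experiments, ≥600 cells per well.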

[2] = (§1) Inhibition of full length chicken phosphorylated myosin 2 smooth muscle isoform derived from gizzard ATPase activity assessed as reduction in steady-state rabbit F-actin-activated Mg2+ ATPase activity incubated for 6 to 24 mins in presence of ATPase buffer at 7.0 containing Mgcl2 and ATP by fluorescence-based assay; format: tissue-based, Gallus gallus
[3] = Kinetic solubility of the compound in 2.5% DMSO/PBS at pH 7.4 incubated for 1 hrs by nephelometry; format: physicochemical; conditions: for solubility kinetic at 1 h: 2.5% DMSO/PBS, pH 7.4, read-out: Kinetic_solubility; for Kinetic_solubility: buffer, pH 7.4, 1 h
How it was run: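 DMSO stock (20 mM) added to PBS pH 7.4, then serially diluted in quadruplicate at a constant 2.5% DMSO. Plates shaken 2 min, incubated 1 h at 37 °C, shaken 3 min, and turbidity read by nephelometry; average blank subtracted.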

[4] = as §1, with “rabbit” for “chicken phosphorylated”, “skeletal” for “smooth”, “Psoas muscle” for “gizzard”; format: tissue-based, Oryctolagus cuniculus
[5] = Inhibition of full length bovine Myosin-2 cardiac muscle isoform from left ventricle ATPase activity assessed as reduction in steady-state rabbit F-actin-activated Mg2+ ATPase activity incubated for 6 to 24 mins in presence of ATPase buffer at 7.0 containing Mgcl2 and ATP by fluorescence-based assay; design: species or system Bos taurus, Heart left ventricle
[6] = Selectivity index, ratio of IC50 for inhibition of full length bovine cardiac muscle myosin II ATPase activity to IC50 for inhibition of full length rabbit skeletal muscle myosin II ATPase activity
COS-7 [7] = test: Cytotoxicity against Green monkey COS-7 cells assessed as reduction in cell viability incubated for 24 hrs by MTT assay; format: toxicity, cell-based; conditions: chlorocebus aethiops, cos-7, 24 h
How it was run: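 COS-7 cells seeded at 2.5 × 10^4 per well, grown 24 h at 37 °C in 5% CO2, then treated 24 h with 20, 40, 100 or 200 μM compound in media with 1% DMSO (4 wells each). MTT 1.2 mM in PBS for 2 h in the dark, lysis in 0.1% NP-40/isopropanol with HCl, A564 read; CC50 and CC90 taken as concentrations giving 50% and 90% loss of viability.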

[8] = Hydrolytic stability of the compound ATPase assay buffer at pH 7 containing Mgcl2 and ATP assessed as half life by UV-visible spectrophotometry; format: physicochemical
How it was run: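 Compound diluted from 20 mM DMSO stock to 8 μM final (2% DMSO) in ATPase buffer: 10 mM MOPS pH 7.0, 50 mM NaCl, 0.1 mM EGTA, 5 mM MgCl2, 2 mM ATP, 1 mM DTT. Kept sealed at 30 °C; UV-vis spectrum (0.5 nm steps, 1 cm quartz) recorded at start and every 24 h against fresh reference solutions.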

Row | SMILES | inhibition (COS-7 [1]) | IC50 [2] [µM] | also measured
1 | CCC/N=C(\C)c1c(O)c2ccccc2[nH]c1=O | inactive | ≥ 100 | –
2 | CCCC/N=C(\C)C1C(=O)Oc2ccccc2C1=O (configuration not stated) | inactive | ≥ 100 | solubility kinetic at 1 h [3]: 607 µM (≈ 157 µg/mL)
3 | CCOCC/N=C(\C)c1c(O)c2ccccc2oc1=O | inactive | ≥ 100 | IC50 [4]: 19 µM; IC50 [5]: 24 µM; Ratio IC50 [6]: 1.3; CC10 (COS-7 [7]): 184 µM; CC50 (COS-7 [7]): > 1000 µM
4 | COc1cc(/C=C/C(=O)c2c(O)c3ccccc3oc2=O)ccc1O | inactive | ≥ 100 | IC50 [4]: ≥ 100 µM; IC50 [5]: ≥ 100 µM
5 | COCCOCCOCCC/N=C(\C)c1c(O)c2ccccc2oc1=O | inactive | ≥ 100 | IC50 [4]: ≥ 100 µM; IC50 [5]: ≥ 100 µM
6 | CCCCC/N=C(\C)c1c(O)c2ccccc2[nH]c1=O | inactive | ≥ 100 | –
7 | CCCCCC/N=C(\C)c1c(O)c2ccccc2oc1=O | inactive | ≥ 100 | –
8 | CCC(C)/N=C(\C)c1c(O)c2ccccc2oc1=O (configuration not stated) | inactive | ≥ 100 | –
9 | COCC/N=C(\C)c1c(O)c2ccccc2oc1=O | inactive | ≥ 100 | IC50 [4]: 90 µM; IC50 [5]: 52 µM; Ratio IC50 [6]: 0.6; CC10 (COS-7 [7]): 286 µM; CC50 (COS-7 [7]): > 200 µM
10 | C/C(=N\CC(C)C)c1c(O)c2ccccc2oc1=O | inactive | ≥ 100 | –
11 | C/C(=N\CC(C)C)c1c(O)c2ccccc2[nH]c1=O | inactive | ≥ 100 | –
12 | C/N=C(\C)C1C(=O)Oc2ccccc2C1=O (configuration not stated) | inactive | ≥ 100 | –
13 | C/C(=N\CCO)c1c(O)c2ccccc2[nH]c1=O | inactive | ≥ 100 | –
14 | C/C(=N\Nc1ccccc1)c1c(O)c2ccccc2oc1=O | inactive | ≥ 100 | –
15 | C/C(=N\Cc1ccc(C)cc1)c1c(O)c2ccccc2oc1=O | inactive | ≥ 100 | –
16 | C/C(=N\Cc1ccccc1)c1c(O)c2ccccc2n(C)c1=O | inactive | ≥ 100 | –
17 | CCOCCC/N=C(\C)c1c(O)c2ccccc2oc1=O | inactive | ≥ 100 | IC50 [4]: 2.5 µM; IC50 [5]: 8.1 µM; Ratio IC50 [6]: 3.2; Kinetic_solubility [3]: > 1250 µM; CC10 (COS-7 [7]): 53 µM; CC50 (COS-7 [7]): 980 µM
18 | C/C(=N\Cc1ccccc1)c1c(O)c2ccccc2oc1=O | inactive | ≥ 100 | t1/2 [8]: > 140 h
19 | C/C(=N\Cc1ccccc1)c1c(O)c2ccccc2[nH]c1=O | inactive | ≥ 100 | –
20 | CCCCN(CCC/N=C(\C)c1c(O)c2ccccc2oc1=O)Cc1cccc(OC)c1 | inactive | ≥ 100 | IC50 [4]: ≥ 100 µM; IC50 [5]: ≥ 100 µM
21 | C/C(=N\Cc1cccnc1)c1c(O)c2ccccc2oc1=O | inactive | ≥ 100 | –
22 | CC/N=C(\C)C1C(=O)Oc2ccccc2C1=O (configuration not stated) | inactive | ≥ 100 | –
23 | CC(=N)C1C(=O)Oc2ccccc2C1=O (configuration not stated) | inactive | ≥ 100 | –
24 | CCC/N=C(\C)c1c(O)c2ccccc2oc1=O | inactive | ≥ 100 | –
25 | Cc1ccc2c(c1)C(=O)[C@]1(O)CCN(c3ccc(N)cc3)C1=N2 | – | ≥ 100 | –

Row | SMILES | inhibition (COS-7 [1]) | IC50 [2] [µM] | also measured
26 | C/C(=N\CCO)c1c(O)c2ccccc2oc1=O | inactive | ≥ 100 | –
27 | C/C(=N\Cc1cccc(C)c1)c1c(O)c2ccccc2oc1=O | inactive | ≥ 100 | –
28 | O=c1oc2ccccc2c(O)c1/C=N/Cc1ccccc1 | inactive | ≥ 100 | IC50 [4]: ≥ 100 µM; IC50 [5]: ≥ 100 µM; t1/2 [8]: 60 h
29 | C/C(=N\CC1CCCCC1)c1c(O)c2ccccc2[nH]c1=O | inactive | ≥ 100 | –
30 | C/C(=N\C(C)C)c1c(O)c2ccccc2oc1=O | inactive | ≥ 100 | –
31 | C/C(=N\Cc1ccncc1)c1c(O)c2ccccc2oc1=O | inactive | ≥ 100 | solubility kinetic at 1 h [3]: > 400 µM
32 | COc1cccc(C/N=C(\C)c2c(O)c3ccccc3oc2=O)c1 | inactive | ≥ 100 | IC50 [4]: 9.1 µM; IC50 [5]: 4.4 µM; Ratio IC50 [6]: 0.5; CC10 (COS-7 [7]): 39 µM; CC50 (COS-7 [7]): > 200 µM
33 | CC/C(=N\Cc1ccccc1)c1c(O)c2ccccc2oc1=O | inactive | ≥ 100 | –
34 | CCOCCC/N=C/c1c(O)c2ccccc2oc1=O | inactive | ≥ 100 | IC50 [4]: 3.3 µM; IC50 [5]: ≥ 100 µM; Ratio IC50 [6]: > 30; CC10 (COS-7 [7]): 135 µM; CC50 (COS-7 [7]): > 1000 µM
35 | C/C(=N\OCc1ccccc1)c1c(O)c2ccccc2oc1=O | inactive | ≥ 100 | –
36 | CCC/C(=N\Cc1ccccc1)c1c(O)c2ccccc2oc1=O | inactive | ≥ 100 | –
37 | Cc1ccc2c(c1)C(=O)[C@]1(O)CCN(c3ccccc3)C1=N2 | inactive | ≥ 100 | –
38 | CCCC/N=C(\C)c1c(O)c2ccccc2[nH]c1=O | inactive | ≥ 100 | –
39 | C/C(=N\Cc1ccccc1)c1c(O)c2cc([N+](=O)[O-])ccc2oc1=O | inactive | ≥ 100 | –
40 | COCCC/N=C(\C)c1c(O)c2ccccc2oc1=O | inactive | ≥ 100 | IC50 [4]: 11 µM; IC50 [5]: 38 µM; Ratio IC50 [6]: 3.5; CC10 (COS-7 [7]): 339 µM; CC50 (COS-7 [7]): > 1000 µM
41 | C/C(=N\Cc1ccccn1)c1c(O)c2ccccc2oc1=O | inactive | ≥ 100 | –
42 | C/C(=N\Cc1ccccc1C)c1c(O)c2ccccc2oc1=O | inactive | ≥ 100 | –
43 | COc1ccc(COCCC/N=C(\C)c2c(O)c3ccccc3oc2=O)cc1 | inactive | ≥ 100 | IC50 [4]: 50 µM; IC50 [5]: ≥ 100 µM; Kinetic_solubility [3]: 103 µM; CC10 (COS-7 [7]): 46 µM; CC50 (COS-7 [7]): > 200 µM
44 | COc1ccc(C/N=C(\C)c2c(O)c3ccccc3oc2=O)cc1 | inactive | ≥ 100 | IC50 [4]: 1.6 µM; IC50 [5]: 5.4 µM; Ratio IC50 [6]: 3.4; CC10 (COS-7 [7]): 36 µM; CC50 (COS-7 [7]): > 200 µM
45 | CCC(C)/N=C(\C)c1c(O)c2ccccc2[nH]c1=O (configuration not stated) | inactive | ≥ 100 | –
46 | C/C(=N\C(C)C)c1c(O)c2ccccc2[nH]c1=O | inactive | ≥ 100 | –
47 | C/C(=N\CCCO)c1c(O)c2ccccc2oc1=O | inactive | ≥ 100 | –
48 | CCCCC/N=C(\C)c1c(O)c2cc([N+](=O)[O-])ccc2oc1=O | inactive | ≥ 100 | –
49 | C/C(=N\CCCOCc1ccc2c(c1)OCO2)c1c(O)c2ccccc2oc1=O | inactive | ≥ 100 | IC50 [4]: 29 µM; IC50 [5]: ≥ 100 µM; Kinetic_solubility [3]: 122 µM; CC10 (COS-7 [7]): 110 µM; CC50 (COS-7 [7]): > 200 µM
50 | CCCCC/N=C(\C)c1c(O)c2ccccc2oc1=O | inactive | ≥ 100 | –
